Measured values as given in ChEMBL document CHEMBL2086376, “Total synthesis of 2''',5'''-diepisilvestrol and its C1''' epimer: key structure activity relationships at C1''' and C2'''” (J Nat Prod, 2012).
pEC50, pIC50: −log10 of the molar value. One block for each compound: values may come before it. Activity calls are given as the source filed them. The rule behind the calls is not given here.

Key:
Oryctolagus cuniculus = species on record: Oryctolagus cuniculus; test: Inhibition of translation in rabbit reticulocyte lysate by luciferase assay; type: functional
How it was run: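 Cell-free translation in rabbit reticulocyte lysate, final KCl 135 mM, programmed with 8 μg/mL capped FF/HCV/Ren bicistronic mRNA. Firefly and Renilla luciferase activities were the read-out.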

[1] = Cytotoxicity against human colon cancer cells; type: functional, cell-based; details: Cancer cell lines
A549 = test: Cytotoxicity against human A549 cells; type: functional, cell-based
[2] = Cytotoxicity against human breast cancer cells; type: functional; details: Cancer cell lines, read-out: ED50 (the source's name)
[3] = Cytotoxicity against human lung cancer cells; type: functional; details: Cancer cell lines, read-out: ED50 (the source's name)
Leukemia cell = test: Anticancer activity in patient with chronic lymphocytic leukemia; type: functional; details: Homo sapiens, read-out: LC50 (the source's name)

- inhibition (Oryctolagus cuniculus): Active
SMILES: COC(=O)[C@H]1[C@@H](O)[C@@]2(O)c3c(OC)cc(O[C@@H]4O[C@@H]([C@H](O)CO)CO[C@@H]4OC)cc3O[C@@]2(c2ccc(OC)cc2)[C@@H]1c1ccccc1
- pEC50 [2]: 8.82
- pEC50 [3]: 8.92

- inhibition (Oryctolagus cuniculus): inactive
SMILES: COC(=O)[C@H]1[C@@H](O)[C@@]2(O)c3c(OC)cc(O[C@H]4O[C@@H]([C@@H](O)CO)CO[C@@H]4OC)cc3O[C@@]2(c2ccc(OC)cc2)[C@@H]1c1ccccc1

More lines, now with the values behind:

SMILES: COC(=O)[C@H]1[C@@H](O)[C@@]2(O)c3c(OC)cc(O[C@@H]4O[C@@H]([C@@H](O)CO)CO[C@@H]4OC)cc3O[C@@]2(c2ccc(OC)cc2)[C@@H]1c1ccccc1
- inhibition (Oryctolagus cuniculus): Active

SMILES: COC(=O)[C@H]1[C@@H](O)[C@@]2(O)c3c(OC)cc(O[C@@H]4O[C@@H]([C@@H](O)CO)CO[C@H]4OC)cc3O[C@@]2(c2ccccc2)[C@@H]1c1ccccc1
- pIC50 [1]: 8.00
- pIC50 (A549): 6.89

SMILES: COC(=O)[C@H]1[C@@H](O)[C@@]2(O)c3c(OC)cc(O[C@@H]4O[C@@H]([C@H](O)CO)CO[C@H]4OC)cc3O[C@@]2(c2ccc(OC)cc2)[C@@H]1c1ccccc1 [SILVESTROL]
- pEC50 [2]: 8.82
- CC50 (Leukemia cell): 6.9 nM
- pEC50 [3]: 8.92
